Screening data from PubChem.
SENP8 block-1 – inhibitors of human SENP8 protease | 1.2% of 330,000 active | purified SENP8, Z-RLRGG-aminoluciferin cleavage, luminescence | inhibition, % at 10 µM; in the data active = inhibition above about 50%
SENP8 block-2 – inhibitors of human SENP8 protease; Q96LD8; recombinant SENP8, Nedd8 substrate fluorescence; inhibition, % at 20 µM; 0.64% of 360,000 active; AID 602440; in the data active = inhibition mostly above about 40%, no sharp cut-off; inactive = mostly below about 27%
SENP1 inh – inhibitors of human SENP1 SUMO protease catalytic domain; AID 624204; 0.21% of 360,000 active; recombinant SENP1 catalytic domain, CyPet-SUMO1-YPet FRET cleavage; Q9P0U3; inhibition, % at 10 µM;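 active = inhibition at least 30% at 10 µM, raw YFP signal under a set limit, fluorescence ratio 0.5 to 1.5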
Target sequence (Q9P0U3 419-644 limits assumed): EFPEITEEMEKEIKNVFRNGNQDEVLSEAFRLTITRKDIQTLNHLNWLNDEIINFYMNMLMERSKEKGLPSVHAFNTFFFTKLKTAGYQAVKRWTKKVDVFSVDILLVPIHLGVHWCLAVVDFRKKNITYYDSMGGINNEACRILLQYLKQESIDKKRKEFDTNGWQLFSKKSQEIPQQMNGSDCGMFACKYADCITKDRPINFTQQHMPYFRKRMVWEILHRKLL
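Material: hSENP1 catalytic domain, recombinant; medium: Tris pH 8 with BME, BSA, NP40 and catalase; compound: single concentration of 10 µM compound, 0.5% DMSO final; technique: FRET read of cyan and yellow fluorescence; timing: 50 min enzyme reaction, room temperature, light-protected; reagent: SFCypet-SUMO1-SFYpet substrate at 25 nM; control set: no-enzyme low, enzyme-DMSO high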
SENP6 inh – SENP6 protease inhibition; 1.8% of 330,000 active; Recombinant SENP6 catalytic domain, aminoluciferin luminescence; inhibition, % at 10 µM; AID 2599; Q9GZR1;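 active = inhibition above about 50% at the single tested dose, limit read from the data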
SENP7 block – SENP7 protease inhibition | inhibition, % at 5 µM | recombinant SENP7, Z-RLRGG-aminoluciferin luminescence, 40 min | 1.5% of 330,000 active;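 active = inhibition above about 50% at the single test dose, limit read from the data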
Target sequence (Q9BQF6 706-1050 limits assumed): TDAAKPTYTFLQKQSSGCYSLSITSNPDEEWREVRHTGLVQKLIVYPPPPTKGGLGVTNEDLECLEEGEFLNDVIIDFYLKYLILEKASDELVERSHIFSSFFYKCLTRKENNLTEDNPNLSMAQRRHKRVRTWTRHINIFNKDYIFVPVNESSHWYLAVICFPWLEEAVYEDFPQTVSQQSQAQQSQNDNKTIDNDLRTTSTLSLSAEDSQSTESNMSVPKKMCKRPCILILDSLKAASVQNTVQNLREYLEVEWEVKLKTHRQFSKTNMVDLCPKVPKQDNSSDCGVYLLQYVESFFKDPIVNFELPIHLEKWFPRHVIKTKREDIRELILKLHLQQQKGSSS
SENP8 conf – confirmation of human SENP8 protease inhibitors | shares compounds with SENP7 block | Recombinant SENP8, Z-RLRGG-aminoluciferin luminescence, 60 min | inhibition, % at 12.5 µM | 40% of 6,200 active;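 active = mean inhibition across replicates above about 50%, limit read from the data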
SENP6 confirm – confirmation of human SENP6 protease inhibitors; recombinant SENP6, Z-RLRGG-aminoluciferin luminescence; shares compounds with SENP7 block; inhibition, % at 12.5 µM; AID 488915; 58% of 6,200 active
SENP7 conf – human SENP7 inhibition, confirmed | recombinant SENP7, Z-RLRGG-aminoluciferin luminescence, 40 min | inhibition, % at 12.5 µM | shares compounds with SENP7 block | 69% of 6,200 active
Casp3 SENP sel – selectivity test for SENP inhibitors: human caspase-3 inhibition | shares compounds with SENP7 block | purified caspase-3, Z-DEVD-aminoluciferin luminescence, 60 min | inhibition, % at 12.5 µM | 60% of 6,200 active | AID 488918;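 active = mean inhibition above about 50%, limit read from the data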
Luc interf – counter-screen for SENP inhibitors: luminescence interference; shares compounds with SENP7 block; Pre-incubated SENP8/Z-RLRGG-aminoluciferin, luciferase luminescence interference; inhibition, % at 12.5 µM; 39% of 6,200 active;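 active = mean inhibition above about 50% when retested at one dose, limit read from the data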
Of the large screens only hits and unclear results are named; the others gave an inactive call (follow-up assays come after a bar, where shown). Hits are enriched below; roughly 2.5% of the tested compounds scored in any of these assays.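 The calls were made as follows, unless noted: active = mean inhibition above about 50% in the one-dose retest (limit read from the data); inactive = the rest.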

Fc1ccc(CSc2nc3ccccc3[nH]2)cc1	SENP8 block-1 71.0, SENP6 inh 82.9 | SENP8 conf 82.6 | SENP6 confirm 78.7 | SENP7 conf 93.9 | Casp3 SENP sel 74.2 | Luc interf 78.7
COc1ccc(/C=C2/SC(=S)N(NS(=O)(=O)c3ccccc3)C2=O)cc1	none
CNC(=O)c1c(NC(=O)c2cccc(C)c2)sc2c1CCC2	none
COc1ccc(N=Nc2ccc3ccccc3c2)c(O)c1	SENP6 inh 98.1, SENP7 block 97.6 | SENP8 conf inactive | SENP6 confirm inactive | SENP7 conf inactive | Casp3 SENP sel inactive | Luc interf inactive
C/C(=N\Nc1cccc2cccnc12)c1ccc[nH]1	SENP8 block-1 75, SENP7 block 57
Cc1cc[n+](-c2[nH]c(=O)sc2/C=N/NC([S-])=Nc2ccccc2)cc1C	none
CC(C)(C)C(=O)N1CCN(c2ccc(NC(=O)c3ccco3)cc2)CC1	none
Cc1ccc(CSc2nnc(-c3ccncc3)n2CC2CCCO2)cc1 (centres undefined)	none
O=C(Cc1ccccc1)c1c[nH]c(C(=O)NCCCN2CCOCC2)c1	none
Cc1cc2sc3nc(=O)n(-c4ccccc4)c(=O)n3c2cc1C	none
CCc1cc(C(=O)NNC(=S)Nc2cccc(C)c2)cs1	SENP6 inh 75, SENP7 block 56 | SENP8 conf inactive | SENP6 confirm inactive | SENP7 conf inactive | Casp3 SENP sel inactive | Luc interf inactive
COC(=O)c1cccc(NC(=O)c2cccc(OC)c2)c1	SENP8 block-1 65, SENP6 inh 85, SENP7 block 84 | SENP8 conf 69 | SENP6 confirm 71 | SENP7 conf 94 | Casp3 SENP sel 85 | Luc interf 78
Cc1ccc(C(=O)c2c3ccc(N)cc3nn2CCC(N)=O)cc1	SENP6 inh 57 | SENP8 conf inactive | SENP6 confirm inactive | SENP7 conf inactive | Casp3 SENP sel inactive | Luc interf inactive
S=C(Nc1ccc(Cl)cc1)c1nc2ccccc2s1	SENP7 block 57.3 | SENP8 conf inactive | SENP6 confirm inactive | SENP7 conf inactive | Casp3 SENP sel inactive | Luc interf inactive
COc1ccc(C(=O)O/N=C(\N)c2ccc(OC)c(OC)c2)cc1	SENP6 inh 64.0, SENP7 block 81.3 | SENP8 conf inactive | SENP6 confirm inactive | SENP7 conf 61.2 | Casp3 SENP sel inactive | Luc interf inactive
Cc1ccc(C(=O)OCC(=O)Nc2ccc(Cl)cn2)s1	none
CSCCC(c1nnnn1C1CCCCC1)N1CCN(C/C=C/c2ccccc2)CC1 (centres undefined)	none (no result: SENP8 block-1, SENP6 inh, SENP7 block)
CCOC(=O)C1=C(C)NC(=O)NC1c1ccc(OC)c(Cl)c1 (centres undefined)	none
COc1cc(SC)ccc1C(=O)Nc1ccc(C)cc1	none
O=C(Nc1cccc(Cl)c1)N1CCc2ccccc2C1	SENP6 inh 50.9 | SENP8 conf inactive | SENP6 confirm inactive | SENP7 conf 77.5 | Casp3 SENP sel inactive | Luc interf inactive
CSCCC(=O)N1CCCC(N(C)CCc2ccccc2)C1 (centres undefined)	none
C=CCOc1ccc(Br)cc1CNC(C)(C)C	none
Cc1ccc(NC(=S)c2nc3ccccc3s2)cc1	SENP6 inh 60.6, SENP7 block 80.4 | SENP8 conf inactive | SENP6 confirm inactive | SENP7 conf inactive | Casp3 SENP sel inactive | Luc interf inactive
Cc1ccc(O)c(NC(=O)c2noc3c2CCCCC3)c1	SENP8 block-1 76.1, SENP7 block 79.7 | SENP8 conf inactive | SENP6 confirm inactive | SENP7 conf inactive | Casp3 SENP sel inactive | Luc interf inactive
CCOP(=O)(OCC)/C(=N/OC(=O)c1ccc(Cl)cc1Cl)C(N)=O	none
CCOC(=O)[C@]12CCCC=C1N(CCC1=CCCCC1)C(=O)[C@H](CC(=O)NCC1CCCCC1)C2	none (no result: SENP8 block-1, SENP6 inh, SENP7 block)
CCOC(=O)C1CCN(c2ncnc3c2oc2ccccc23)CC1	none
O=C(CNc1cccc2ccccc12)N/N=C/C(Br)=C/c1ccccc1	SENP8 block-1 55.5, SENP6 inh 80.0 | SENP8 conf inactive | SENP6 confirm inactive | SENP7 conf inactive | Casp3 SENP sel inactive | Luc interf inactive
COc1cc([N+](=O)[O-])ccc1-c1ccc(/C=C2\C(=O)ON=C2c2ccccc2)o1	none (no result: SENP8 block-1, SENP6 inh, SENP7 block)
Cc1ccc(C)c(NC(=S)Nc2cccc3cnccc23)c1	SENP8 block-1 76.5, SENP6 inh 78.5, SENP7 block 53.6 | SENP8 conf inactive | SENP6 confirm inactive | SENP7 conf inactive | Casp3 SENP sel inactive | Luc interf inactive
O=C(Cc1ccc(Cl)cc1)Nc1nc2ccccc2[nH]1	none
Cc1ccccc1/C(N)=N/OC(=O)c1cccs1	SENP6 inh 74 | SENP8 conf 56 | SENP6 confirm 55 | SENP7 conf 84 | Casp3 SENP sel 80 | Luc interf 62
S=C(Nc1cccc2ccccc12)Nc1cccc2ccccc12	none (no result: SENP8 block-1, SENP6 inh, SENP7 block)
CCOC(=O)c1cnn(-c2ncnc3c2oc2ccccc23)c1N	SENP7 block 73 | SENP8 conf inactive | SENP6 confirm inactive | SENP7 conf inactive | Casp3 SENP sel inactive | Luc interf inactive
CC(=O)Nc1ccc2c(c1)C(=O)c1ccc(Cl)cc1-2	none (no result: SENP8 block-1, SENP6 inh, SENP7 block)
CCOC(=O)C1=C(C(F)(F)F)Nc2ncnn2C1c1ccc(OC)c(OC)c1OC (centres undefined)	none
COc1ccc(-c2cn3c4c(sc3n2)CCCC4)cc1	SENP6 inh 57, SENP7 block 53 | SENP8 conf 69 | SENP6 confirm 68 | SENP7 conf 89 | Casp3 SENP sel 54 | Luc interf inactive
